# Assay results taken from paper PMC2843764 (Bioorganic & medicinal chemistry letters, 2010).
# Key:
# α2-adrenergic receptors = details: cited from earlier work
# RBBP9 [1] = molecular target: T1, RBBP9 (Homo sapiens, UniProt O75884); details: ~20,000 compound fluopol-ABPP screen ref 5; cited from earlier work
# RBBP9 [2] = molecular target: T1, RBBP9; assay: reversibility of RBBP9 inhibition by gel filtration, FP-Rh labeling; format: biochemical; details: inhibitor 100 µM
# Outline: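 One half was reacted directly with FP-Rh. The other half was gel-filtered, then reacted with FP-Rh. Probe labelling was compared between the two halves.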
# translation (ribosome) = details: in vitro ref 15; cited from earlier work
# [3] = test system: serine hydrolases of the mouse brain membrane proteome; format: biochemical; details: mouse brain membrane proteome doped with RBBP9, FP-Rh probe, up to 200 µM
# Outline: (§1)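 Gel-based competitive ABPP. Two proteomes were used: the soluble fraction of RBBP9-transfected HEK 293T cells, and mouse brain membrane fraction doped with recombinant RBBP9. Each was preincubated 30 minutes with test compound (HEK: 20 and 200 µM; brain: a concentration series or 200 µM), then given FP-Rh (1 µM). Reactions were quenched after 10 minutes, run on SDS-PAGE and quantified by in-gel fluorescence scanning.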
# RBBP9 [4] = molecular target: T1, RBBP9; assay: LC-MS/MS identification of site of covalent labeling on RBBP9; details: trypsin digest, +138.00 Da modification
# [5] = test system: serine hydrolases of the HEK 293T soluble proteome; assay: competitive ABPP with FP-Rh in RBBP9-transfected HEK 293T soluble proteome; format: biochemical; details: FP-Rh probe, 20 and 200 µM
# Outline: as §1
# [6] = molecular target: T2, glutathione transferase omega 1 (GSTO1) (Homo sapiens, UniProt P78417); assay: PS-Rh labeling of GSTO1 in MDA-MB-231 proteome; format: biochemical; details: compounds 20 µM, PS-Rh 5 µM, 1 hour
# T2 sequence (P78417 1-241): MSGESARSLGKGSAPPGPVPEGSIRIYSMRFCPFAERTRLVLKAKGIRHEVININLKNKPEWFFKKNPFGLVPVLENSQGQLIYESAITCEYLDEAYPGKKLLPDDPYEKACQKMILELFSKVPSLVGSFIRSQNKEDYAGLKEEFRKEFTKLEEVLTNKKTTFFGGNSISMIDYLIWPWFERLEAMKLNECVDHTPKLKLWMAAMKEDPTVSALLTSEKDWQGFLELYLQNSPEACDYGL
# Outline: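 Gel-based competitive ABPP for thiol cross-reactivity. MDA-MB-231 proteome was treated with test compound (20 µM) and then labelled with the cysteine-reactive phenylsulfonate-rhodamine probe (5 µM, 1 hour). Labelled proteins were resolved on gel and read by fluorescence.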
# RBBP9 [7] = molecular target: T1, RBBP9; assay: fluopol-ABPP screen for RBBP9 inhibition; format: biochemical; details: read-out: percent inhibition of RBBP9 in fluopol-ABPP confirmation screen
# purified RBBP9 = purified RBBP9 (Homo sapiens, UniProt O75884); assay: gel-based competitive ABPP with purified RBBP9; format: biochemical; details: for RBBP9 inhibitory activity (in words): purified RBBP9, 20 µM
# Sequence of purified RBBP9 (O75884 whole entry): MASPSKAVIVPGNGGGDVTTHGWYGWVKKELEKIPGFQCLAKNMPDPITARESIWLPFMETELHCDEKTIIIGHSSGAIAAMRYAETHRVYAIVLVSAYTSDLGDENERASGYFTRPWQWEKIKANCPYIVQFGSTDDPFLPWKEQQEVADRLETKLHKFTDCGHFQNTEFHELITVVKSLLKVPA
# T1 sequence (O75884 whole entry): as above
smiles,measurement,setting,value
"CC[C@H]1CN2CCc3cc(OC)c(OC)cc3[C@@H]2C[C@@H]1C[C@H]1NCCc2cc(OC)c(OC)cc21 [1 (emetine), emetine]",antagonism of α2-adrenergic receptors,α2-adrenergic receptors,antagonize of α2-adrenergic receptors
same,mode of RBBP9 inhibition,RBBP9 [1],reversible inhibitor of RBBP9
same,reversibility of blockade of FP-rhodamine RBBP9 labeling,RBBP9 [2],reversible inhibitor
same,inhibition of translation,translation (ribosome),inhibit translation in vitro
C/C(=N\OC(=O)c1ccc(Cl)cc1)c1nccs1 [Compound 2],reversibility of blockade of FP-rhodamine RBBP9 labeling,RBBP9 [2],not reversed by gel filtration
same,selectivity for RBBP9 over other hydrolases,[3],highly selective for RBBP9
same,site of covalent adduct on RBBP9,RBBP9 [4],adduct only on the active site serine nucleophile (Ser75)
COc1ccc(C(=O)O/N=C(\C)c2nccs2)cc1 [Compound 3],selectivity for RBBP9 over other hydrolases,[3],highly selective for RBBP9
CC1=CC(=NOC(=O)/C=C/c2ccccc2)C=C(C)C1=O [Compound 4],selectivity for RBBP9 over other hydrolases,[5],less selective for RBBP9
same,inhibition of PS-Rh labeling of GSTO1,[6],potently inhibited
same,inhibition at 7.94 µM,RBBP9 [7],~80%
C/C(=N\OC(=O)c1ccc([N+](=O)[O-])cc1)c1nccs1 [Compound 12],RBBP9 inhibitory activity (in words),purified RBBP9,loss of RBBP9 inhibitory activity
C/C(=N\OC(=O)c1ccc(-c2ccccc2)cc1)c1nccs1 [Compound 13],RBBP9 inhibitory activity (in words),purified RBBP9,completely ablating all inhibitory activity
C/C(=N\OC(=O)C1CCCCC1)c1nccs1 [Compound 18],selectivity for RBBP9 over other hydrolases,[5],selective for RBBP9
same,fold lower IC50 than hit compound 2,purified RBBP9; recombinant RBBP9,3 fold
same,selectivity for RBBP9 over other hydrolases,[3],did not inhibit any other hydrolases
CC(=O)O/N=C(\C)c1nccs1 [Compound 19],RBBP9 inhibitory activity (in words),purified RBBP9,no detectable inhibitory activity
C/C(=N\OC(=O)N1CCCCC1)c1nccs1 [Compound 20],RBBP9 inhibitory activity (in words),purified RBBP9,no inhibition of RBBP9
COc1ccc(C(=O)ON=C2C=C(C)C(=O)C(C)=C2)cc1 [Compound 21],inhibition of PS-Rh labeling of GSTO1,[6],no longer inhibited GSTO1
same,selectivity for RBBP9 over other hydrolases,[3],good selectivity for RBBP9
COc1ccc(C(=O)O/N=C2/C=C(C)C(=O)C=C2C)cc1 [Compound 22],RBBP9 inhibitory activity (in words),purified RBBP9,loss of RBBP9 inhibitory activity
COc1ccc(C(=O)ON=C2C(C)=CC(=O)C=C2C)cc1 [Compound 23],RBBP9 inhibitory activity (in words),purified RBBP9,"loss of RBBP9 inhibitory activity, an effect exacerbated"
C/C(=N\OC(=O)/C=C/c1ccccc1)c1nccs1 [Compound 24],RBBP9 inhibitory activity (in words),purified RBBP9,significantly reduced activity against RBBP9
